Columns and labels:
[1] = Stability of compound in foetal bovine serum at 100 uM measured for 2 to 48 hrs by reverse phase HPLC chromatographic analysis; format: ADME, cell-free, Bos taurus; conditions: cattle, time 2-48 hrs
In short: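 Held at 100 µM in foetal bovine serum at 37 °C for up to 48 h (2–48 h). Each aliquot diluted 1:10 in pH 7.4 culture medium before RP-HPLC with a 35 min 0.1% TFA water/acetonitrile gradient. Chromatographic profile monitored.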

[2] = Chemical stability of compound in cell culture medium at 100 uM at acidic pH measured for 2 to 48 hrs by reverse phase HPLC chromatographic analysis; format: physicochemical; conditions: time 2-48 hrs
In short: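 Incubated at 100 µM, 37 °C, in phenol red-free DMEM High Glucose at pH 5, 7.4 or 8 for up to 48 h (2–48 h). Aliquots taken at each time point and analysed by RP-HPLC with a 35 min 0.1% TFA water/acetonitrile gradient. Chromatographic profile and 640/330 nm peak-area ratio followed.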

[3] = Drug uptake in human A-375 cells harboring BRAF V600E mutant assessed as fluorescent signal at cytoplasm at 0.5 uM measured after 48 hrs by fluorescence microscopy; format: ADME, cell-based; conditions: a-375, 48 h
In short: (§1)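 A375 and HeLa cells seeded at 3 × 10^4 and treated 24 h later with 0.5 µM compound or DMSO vehicle for 48 h. Washed with PBS, fixed in 4% formaldehyde for 10 min at room temperature, and stained with DAPI and phalloidin. Cy5 signal imaged by inverted fluorescence microscopy.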

[4] = Drug uptake in human Hela cells assessed as fluorescent signal at 0.5 uM measured after 48 hrs by fluorescence microscopy; format: ADME, cell-based; in short: as §1
[5] = test system: Serine/threonine-protein kinase B-raf (Homo sapiens), P15056 [V600E]; assay: Displacement of Vemurafenib from BRAF V600E mutant in human WM278 cells assessed as increase in cyno-fluorescence measured after 90 mins by flow cytometry based displacement assay; format: cell-based
In short: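 Without washing, the Cy5 probe was added at 0, 0.05, 0.2, 1 and 2 µM for 90 min more. Cells were washed three times with medium (15 min each), imaged live, detached, and cell-associated Cy5 fluorescence was quantified by flow cytometry.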

C32 = assay: Cytotoxicity against human C32 cells expressing heterozygous BRAF V600E mutant assessed as cell growth measured after 7 days of treatment by crystal violet assay; format: functional, cell-based; conditions: C32, 168 h
In short: (§2)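 Cells seeded in 12-well plates: 8505C at 3 × 10^3, C32 at 10^4, HT29 at 5 × 10^3. Treated 24 h later with a dose series or DMSO vehicle for 7 days. Fixed in 4% PFA and stained with 0.1% crystal violet in 20% methanol. Destained with 10% acetic acid and read at 590 nm. Normalised to vehicle; mean ± SEM of three independent experiments.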

HT-29 = assay: Cytotoxicity against human HT-29 cells expressing heterozygous BRAF V600E mutant assessed as cell growth measured after 7 days of treatment by crystal violet assay; format: functional, cell-based; conditions: HT-29, 168 h; in short: as §2
8505C = assay: Cytotoxicity against human 8505C cells expressing homozygous BRAF V600E mutant assessed as cell growth measured after 7 days of treatment by crystal violet assay; format: functional, cell-based; conditions: 168 h; in short: as §2
[6] = biological target: Serine/threonine-protein kinase B-raf (Homo sapiens, UniProt P15056, V600E); assay: biochemical
[7] = Cytotoxicity against human cells expressing heterozygous BRAF V600E mutant assessed as cell growth measured after 7 days of treatment by crystal violet assay; conditions: 168 h

Serine/threonine-protein kinase B-raf, sequence (P15056 2-766 V600E limits assumed): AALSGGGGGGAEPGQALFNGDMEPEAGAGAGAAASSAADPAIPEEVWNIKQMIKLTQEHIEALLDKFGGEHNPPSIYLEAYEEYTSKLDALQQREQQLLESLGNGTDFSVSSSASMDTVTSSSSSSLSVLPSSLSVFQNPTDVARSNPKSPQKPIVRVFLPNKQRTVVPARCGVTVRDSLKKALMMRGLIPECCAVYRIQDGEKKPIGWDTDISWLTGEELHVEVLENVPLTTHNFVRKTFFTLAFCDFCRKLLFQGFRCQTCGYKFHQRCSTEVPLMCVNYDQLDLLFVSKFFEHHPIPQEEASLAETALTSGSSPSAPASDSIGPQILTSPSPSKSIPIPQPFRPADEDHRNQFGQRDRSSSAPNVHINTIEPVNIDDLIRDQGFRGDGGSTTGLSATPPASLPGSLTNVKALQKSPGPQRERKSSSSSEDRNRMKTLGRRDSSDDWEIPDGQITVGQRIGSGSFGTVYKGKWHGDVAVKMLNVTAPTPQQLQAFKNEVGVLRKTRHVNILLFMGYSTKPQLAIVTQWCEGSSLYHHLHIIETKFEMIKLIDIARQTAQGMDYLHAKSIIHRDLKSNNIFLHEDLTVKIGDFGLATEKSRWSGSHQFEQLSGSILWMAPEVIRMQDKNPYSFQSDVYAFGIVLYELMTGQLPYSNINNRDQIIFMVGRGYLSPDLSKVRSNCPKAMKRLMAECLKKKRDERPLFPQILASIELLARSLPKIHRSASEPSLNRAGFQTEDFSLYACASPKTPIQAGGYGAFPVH
Serine/threonine-protein kinase B-raf (Homo sapiens), P15056 [V600E], sequence (P15056 whole entry V600E): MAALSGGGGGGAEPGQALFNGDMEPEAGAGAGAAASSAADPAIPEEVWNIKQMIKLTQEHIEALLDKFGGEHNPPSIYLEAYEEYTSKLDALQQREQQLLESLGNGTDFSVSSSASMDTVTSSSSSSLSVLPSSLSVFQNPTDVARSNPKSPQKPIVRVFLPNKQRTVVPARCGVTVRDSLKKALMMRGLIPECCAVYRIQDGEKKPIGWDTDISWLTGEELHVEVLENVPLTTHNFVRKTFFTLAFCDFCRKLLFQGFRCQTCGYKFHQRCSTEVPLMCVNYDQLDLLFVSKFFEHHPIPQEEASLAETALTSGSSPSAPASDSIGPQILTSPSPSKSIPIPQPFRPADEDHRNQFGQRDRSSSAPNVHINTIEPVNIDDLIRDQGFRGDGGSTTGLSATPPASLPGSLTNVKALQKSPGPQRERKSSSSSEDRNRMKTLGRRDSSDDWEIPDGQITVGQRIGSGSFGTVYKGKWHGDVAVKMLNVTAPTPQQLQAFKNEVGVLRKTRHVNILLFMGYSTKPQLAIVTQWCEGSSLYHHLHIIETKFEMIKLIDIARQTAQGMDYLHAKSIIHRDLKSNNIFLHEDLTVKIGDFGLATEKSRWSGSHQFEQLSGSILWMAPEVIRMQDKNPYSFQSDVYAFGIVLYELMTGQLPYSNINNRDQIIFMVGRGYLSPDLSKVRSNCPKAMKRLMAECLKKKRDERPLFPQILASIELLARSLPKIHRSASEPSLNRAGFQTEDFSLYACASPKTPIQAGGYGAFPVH

| Stability [1] | Stability [2] | Drug uptake [3] | Drug uptake [4] | Activity [5] | Kd [6] [nM] | SMILES | IC50 (C32) [nM] | IC50 (HT-29) [nM] | IC50 (8505C) [nM] | IC50 [7] [nM] |
| --- | --- | --- | --- | --- | --- | --- | --- | --- | --- | --- |
| Stable | Unstable | Active | Not Active | Dose-Dependent Effect | 13 | CCCS(=O)(=O)Nc1ccc(F)c(C(=O)c2c[nH]c3ncc(-c4ccc(NC(=O)COCCOCCNC(=O)CCCCC[N+]5=C(/C=C/C=C/C=C6\N(C)c7ccccc7C6(C)C)C(C)(C)c6ccccc65)cc4)cc23)c1F.O=C([O-])C(F)(F)F | 630 | 340 | 2500 | 570 |
|  |  |  |  |  |  | CCCS(=O)(=O)Nc1ccc(F)c(C(=O)c2c[nH]c3ncc(-c4ccc(N)cc4)cc23)c1F | 12 | 27 | 620 | 15 |
|  |  |  |  |  |  | CCCS(=O)(=O)Nc1ccc(F)c(C(=O)c2c[nH]c3ncc(-c4ccc(Cl)cc4)cc23)c1F [VEMURAFENIB] | 84 | 49 | 2940 | 150 |

Reference: ChEMBL document CHEMBL5370545 (Eur J Med Chem, 2023)
